Reference: ChEMBL document CHEMBL1154746, “Anti-oxidant and anti-bacterial activities of novel N'-arylmethylidene-2-(3, 4-dimethyl-5, 5-dioxidopyrazolo[4,3-c][1,2]benzothiazin-2(4H)-yl) acetohydrazides” (2010)
Values after ≈ are worked out from the molar mass of the structure shown.

Columns and labels:
Assay type in all cases: functional
Escherichia coli = experiment: Antimicrobial activity against Escherichia coli after 24 hrs by agar dilution technique
Summary of the method: (§1)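 Suspensions of E. coli, B. subtilis and Staphylococcus aureus were prepared at about 10⁵–10⁶ CFU/well, and test compounds were applied to the wells over a concentration range. MIC was taken as the lowest concentration with no apparent growth, disregarding a single colony or a faint haze from the inoculum.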

[1] = Antioxidant activity assessed as superoxide radical scavenging activity measured as formazone formation by spectrophotometry relative to control; parameters: concentration or dose not given beside the values
Summary of the method: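 NADH–NBT–PMS superoxide-generating mixture in 0.1 M phosphate buffer, pH 7.4, with reagents made up in buffer. Sample was added from a 1 mM DMSO solution. The reaction ran at room temperature, and superoxide formation was followed as blue formazan absorbance at 560 nm. Lower absorbance was read as higher scavenging.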

Staphylococcus aureus = experiment: Antimicrobial activity against Staphylococcus aureus after 24 hrs by agar dilution technique; summary of the method: as §1
Bacillus subtilis = experiment: Antimicrobial activity against Bacillus subtilis after 24 hrs by agar dilution technique; summary of the method: as §1

Row | SMILES | MIC (Escherichia coli) | Activity [1] | MIC (Staphylococcus aureus) | MIC (Bacillus subtilis)
1 | Cc1c2c(nn1CC(=O)N/N=C/c1ccc(Cl)cc1Cl)-c1ccccc1S(=O)(=O)N2C | > 200 µg/mL | 48.7% | > 200 µg/mL | > 200 µg/mL
2 | Cc1c2c(nn1CC(=O)N/N=C/c1ccc(O)cc1O)-c1ccccc1S(=O)(=O)N2C | 5 µg/mL (≈ 11.3 µM) | 98.3% | > 200 µg/mL | 39 µg/mL (≈ 88.3 µM)
3 | Cc1c2c(nn1CC(=O)N/N=C/c1ccccc1Cl)-c1ccccc1S(=O)(=O)N2C | > 200 µg/mL | 44.2% | > 200 µg/mL | > 200 µg/mL
4 | Cc1c2c(nn1CC(=O)N/N=C/c1cccc([N+](=O)[O-])c1)-c1ccccc1S(=O)(=O)N2C | > 200 µg/mL | 52.2% | > 200 µg/mL | > 200 µg/mL
5 | Cc1c2c(nn1CC(=O)N/N=C/c1ccccc1[N+](=O)[O-])-c1ccccc1S(=O)(=O)N2C | > 200 µg/mL | 28.8% | > 200 µg/mL | > 200 µg/mL
6 | Cc1c2c(nn1CC(=O)N/N=C/c1ccc(Cl)c(Cl)c1)-c1ccccc1S(=O)(=O)N2C | > 200 µg/mL | 51.5% | > 200 µg/mL | > 200 µg/mL
7 | COc1ccc(/C=N/NC(=O)Cn2nc3c(c2C)N(C)S(=O)(=O)c2ccccc2-3)c(OC)c1 | 17 µg/mL (≈ 36.2 µM) | 53.1% | > 200 µg/mL | > 200 µg/mL
8 | Cc1c2c(nn1CC(=O)N/N=C/c1ccccn1)-c1ccccc1S(=O)(=O)N2C | 28 µg/mL (≈ 68.2 µM) | 24% | > 200 µg/mL | 88 µg/mL (≈ 214 µM)
9 | CN(C)[C@@H]1C(O)=C(C(N)=O)C(=O)[C@@]2(O)C(O)=C3C(=O)c4c(O)cccc4[C@@](C)(O)[C@H]3C[C@@H]12 [TETRACYCLINE] | 0.25 µg/mL (≈ 0.563 µM) |  | 0.78 µg/mL (≈ 1.76 µM) | 0.35 µg/mL (≈ 0.788 µM)
10 | CCCOC(=O)c1cc(O)c(O)c(O)c1 |  | 91.3% |  | 
11 | Cc1c2c(nn1CC(=O)N/N=C/c1ccccc1)-c1ccccc1S(=O)(=O)N2C | 69 µg/mL (≈ 169 µM) | 33.9% | > 200 µg/mL | > 200 µg/mL
12 | COc1cccc(/C=N/NC(=O)Cn2nc3c(c2C)N(C)S(=O)(=O)c2ccccc2-3)c1 | 23 µg/mL (≈ 52.3 µM) | 44.9% | > 200 µg/mL | 69 µg/mL (≈ 157 µM)
13 | Cc1c2c(nn1CC(=O)N/N=C/c1ccc(Cl)cc1)-c1ccccc1S(=O)(=O)N2C | > 200 µg/mL | 23.3% | > 200 µg/mL | > 200 µg/mL
14 | Cc1c2c(nn1CC(=O)N/N=C/c1ccc([N+](=O)[O-])cc1)-c1ccccc1S(=O)(=O)N2C | > 200 µg/mL | 23.7% | > 200 µg/mL | > 200 µg/mL
15 | CCOc1cc(/C=N/NC(=O)Cn2nc3c(c2C)N(C)S(=O)(=O)c2ccccc2-3)ccc1O | 11 µg/mL (≈ 23.4 µM) | 71.1% | > 200 µg/mL | 47 µg/mL (≈ 100 µM)
16 | Cc1c2c(nn1CC(=O)N/N=C/c1cccnc1)-c1ccccc1S(=O)(=O)N2C | 27 µg/mL (≈ 65.8 µM) | 25.1% | > 200 µg/mL | 95 µg/mL (≈ 231 µM)
17 | Cc1c2c(nn1CC(=O)N/N=C/c1cccs1)-c1ccccc1S(=O)(=O)N2C | 23 µg/mL (≈ 55.4 µM) | 14.6% | 55 µg/mL (≈ 132 µM) | 77 µg/mL (≈ 185 µM)
18 | Cc1c2c(nn1CC(=O)N/N=C/c1ccc(F)cc1)-c1ccccc1S(=O)(=O)N2C | > 200 µg/mL | 17.4% | > 200 µg/mL | > 200 µg/mL
19 | Cc1c2c(nn1CC(=O)N/N=C/c1ccsc1)-c1ccccc1S(=O)(=O)N2C | 24 µg/mL (≈ 57.8 µM) | 16.5% | 61 µg/mL (≈ 147 µM) | 82 µg/mL (≈ 197 µM)
